Results from publication PMC4874899 (Cell chemical biology, 2016).

Key:
cells [1] = test: Cytosolic penetration / endosomal escape by fluorescence microscopy; format: cell-based; details: retro-2 20 µM, 30 min prior to dfTAT (3 µM, 1 h)
Outline: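 Cells at 80–90% confluency (48 h) pretreated 30 min with 20 µM retro-2, then 3 µM dfTAT for 1 h at 37 °C in serum-free L-15. Washed with heparin-containing L-15 (1 mg/mL); SYTOX (5 µM) stained cells excluded. Imaged at 37 °C; % nucleoli-positive cells of bright-field total, >500 cells per experiment, triplicates; t-test.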

[2] = tested on: mEmerald-TGOLN2 transport; test: Retrograde transport of the TGN marker mEmerald-TGOLN2; format: cell-based; details: retro-2 20 µM
[3] = tested on: L.E. LUVs (77:19:4 BMP:PC:PE); details: monomeric TAT; ref Yang et al., 2010; cited from earlier work
cells [4] = details: ref Gao et al., 2009; Gillmeister et al., 2011; Lee et al., 2010; cited from earlier work

Molecule: Cc1ccc(C=Nc2ccccc2C(=O)Nc2ccccc2)s1 [retro-2]
- effect on dfTAT-mediated endosomal escape (cells [1]): had no effect on dfTAT-mediated escape
- inhibition of transport of TGN marker mEmerald-TGOLN2 [2]: capable of inhibiting the transport

Molecule: RKKRRQRRR [TAT]
- effect on BMP-containing liposomes [3]: leaky fusion
- escape from the endocytic pathway (cells [4]): only at a very low efficiency
